Values after ≈ are worked out from the molar mass of the structure shown. Active and inactive are the calls of the source. The rule behind the calls is not given here.
Assays:
Streptococcus pneumoniae [1] = assay: Antibacterial activity against penicillin-resistant Streptococcus pneumoniae 700677; format: functional
In short: (§1)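 Streptococci tested by CLSI broth microdilution in Mueller-Hinton broth with 5% defibrinated horse blood, log-phase inoculum at 1 x 10^5 CFU/ml. Incubated 37°C with shaking, 16 to 20 h, in 5% humidified CO2. Compounds at 1% DMSO final. MIC is the lowest concentration without growth by OD600. Quadruplicate; highest MIC reported.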

Streptococcus pneumoniae [2] = assay: Antibacterial activity against penicillin-resistant Streptococcus pneumoniae 700670; format: functional; in short: as §1
Staphylococcus aureus [3] = assay: Antibacterial activity against mupirocin-sensitive Staphylococcus aureus 2529; format: functional
Pseudomonas aeruginosa = assay: Antibacterial activity against Pseudomonas aeruginosa 27853; format: functional
[4] = tested on: Stenotrophomonas maltophilia; assay: Antibacterial activity against Stenotrophomonas maltophilia 13637; format: functional
Staphylococcus aureus [5] = assay: Antibacterial activity against methicillin-resistant Staphylococcus aureus 1123; format: functional
In short: (§2)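 Broth microdilution per CLSI with modified incubation. Log-phase cultures in cation-adjusted Mueller-Hinton broth, seeded at 1 x 10^5 CFU/ml. Compounds from DMSO stocks, 1% DMSO final. Incubated 37°C, 16 to 20 h, shaken. Growth read as OD600. MIC is the lowest concentration with no apparent growth. Run in quadruplicate; highest value reported.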

Streptococcus pneumoniae [6] = assay: Antibacterial activity against penicillin-resistant Streptococcus pneumoniae 700673; format: functional; in short: as §1
Enterococcus faecium [7] = assay: Antibacterial activity against vancomycin-resistant Enterococcus faecium 1644; format: functional; in short: as §2
Staphylococcus aureus [8] = assay: Antibacterial activity against Staphylococcus aureus 25923; format: functional; in short: as §2
Streptococcus pyogenes = assay: Antibacterial activity against Streptococcus pyogenes 12344; format: functional
Staphylococcus aureus [9] = assay: Antibacterial activity against ciprofloxacin-resistant Staphylococcus aureus Smith; format: functional; in short: as §2
Bacillus subtilis [10] = assay: Inhibition of DNA synthesis in Bacillus subtilis BD54; format: functional, organism-based
In short: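 B. subtilis BD54 grown to log phase in C plus 50 medium; compound in DMSO added with [8-3H]adenine at time zero, at 5x or 1x MIC; samples over time. DNA = alkali-insensitive TCA-insoluble label; RNA = total TCA-insoluble minus DNA. Effect judged against diluent-control incorporation.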

Enterococcus faecium [11] = assay: Antibacterial activity against vancomycin and linezolid-resistant Enterococcus faecium F118; format: functional; in short: as §2
Staphylococcus aureus [12] = assay: Antibacterial activity against Staphylococcus aureus Smith in presence of 10% FCS; format: functional
Streptococcus pneumoniae [13] = assay: Antibacterial activity against penicillin-resistant Streptococcus pneumoniae 700674; format: functional; in short: as §1
Bacillus anthracis = assay: Antibacterial activity against Bacillus anthracis Sterne; format: functional
Enterococcus faecium [14] = assay: Antibacterial activity against Enterococcus faecium 19434; format: functional; in short: as §2
Enterococcus faecalis [15] = assay: Antibacterial activity against vancomycin-resistant Enterococcus faecalis 51575; format: functional; in short: as §2
Streptococcus pneumoniae [16] = assay: Antibacterial activity against penicillin-resistant Streptococcus pneumoniae 700671; format: functional; in short: as §1
Staphylococcus aureus [17] = assay: Antibacterial activity against Staphylococcus aureus Smith 13709; format: functional; in short: as §2
Bacillus cereus [18] = assay: Antibacterial activity against Bacillus cereus 6464; format: functional
[19] = Inhibition of Bacillus subtilis gyrase
Staphylococcus aureus [20] = assay: Antibacterial activity against HB-EMAU-resistant Staphylococcus aureus Smith; format: functional; in short: as §2
Enterococcus faecalis [21] = assay: Antibacterial activity against vancomycin-resistant Enterococcus faecalis 700802; format: functional; in short: as §2
Enterococcus faecium [22] = assay: Antibacterial activity against vancomycin-resistant Enterococcus faecium B42762; format: functional; in short: as §2
[23] = Therapeutic index, CC50 for MRC5 cells/MIC for Staphylococcus aureus Smith; format: cell-based; conditions: human
Staphylococcus aureus [24] = assay: Antibacterial activity against HB-EMAU-resistant and ciprofloxacin-resistant Staphylococcus aureus Smith; format: functional; in short: as §2
Staphylococcus aureus [25] = assay: Antibacterial activity against mupirocin-resistant Staphylococcus aureus 777; format: functional; in short: as §2
Streptococcus pneumoniae [26] = assay: Antibacterial activity against Streptococcus pneumoniae 49619; format: functional; in short: as §1
Staphylococcus aureus [27] = assay: Antibacterial activity against methicillin-resistant Staphylococcus aureus 1094; format: functional; in short: as §2
Bacillus cereus [28] = assay: Antibacterial activity against Bacillus cereus 4342; format: functional
Staphylococcus aureus [29] = assay: Antibacterial activity against methicillin-resistant Staphylococcus aureus 1132; format: functional; in short: as §2
Escherichia coli [30] = assay: Antibacterial activity against Escherichia coli J53; format: functional
Escherichia coli [31] = assay: Antibacterial activity against ciprofloxacin-resistant Escherichia coli XL1-Blue; format: functional; in short: as §2
Bacillus subtilis [32] = assay: Antibacterial activity against Bacillus subtilis BD54; format: functional
[33] = Cytotoxicity against human MRC5 cells; format: cell-based
In short: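 MRC-5 human diploid fibroblasts, 4 x 10^3 cells per well, exposed to compound from DMSO stock (final 1%) in minimal essential medium with 10% fetal calf serum for 72 h at 37°C beside a DMSO-only control.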

Enterococcus faecalis [34] = assay: Antibacterial activity against vancomycin-resistant Enterococcus faecalis 51299; format: functional; in short: as §2
Bacillus thuringiensis [35] = assay: Antibacterial activity against Bacillus thuringiensis 10792; format: functional
Staphylococcus aureus [36] = assay: Antibacterial activity against Staphylococcus aureus 1081; format: functional; in short: as §2
Enterococcus faecalis [37] = assay: Antibacterial activity against Enterococcus faecalis 29212; format: functional; in short: as §2
Staphylococcus aureus [38] = assay: Antibacterial activity against methicillin-resistant Staphylococcus aureus B42876; format: functional; in short: as §2
Bacillus thuringiensis [39] = assay: Antibacterial activity against Bacillus thuringiensis 33679; format: functional
[40] = Inhibition of Bacillus subtilis topoisomerase 4
Klebsiella pneumoniae = assay: Antibacterial activity against Klebsiella pneumoniae 5657; format: functional

With `CC1CN(c2c(F)cc3c(=O)c(C(=O)O)cn(C4CC4)c3c2F)CCN1` (centres undefined) the MIC (Streptococcus pneumoniae [1]) was 0.625 µg/mL (≈ 1.72 µM), the MIC (Streptococcus pneumoniae [2]) was 0.313 µg/mL (≈ 0.861 µM) and the MIC (Staphylococcus aureus [3]) was 80 µg/mL (≈ 220 µM). It also gave an MIC (Pseudomonas aeruginosa) of 0.313 µg/mL (≈ 0.861 µM), an MIC [4] of 0.078 µg/mL (≈ 0.215 µM) and an MIC (Staphylococcus aureus [5]) of 20 µg/mL (≈ 55 µM). It also gave an MIC (Streptococcus pneumoniae [6]) of 0.156 µg/mL (≈ 0.429 µM), an MIC (Enterococcus faecium [7]) of 40 µg/mL (≈ 110 µM) and an MIC (Staphylococcus aureus [8]) of 0.156 µg/mL (≈ 0.429 µM). The MIC (Streptococcus pyogenes) was 0.156 µg/mL (≈ 0.429 µM), the MIC (Staphylococcus aureus [9]) was 5 µg/mL (≈ 13.8 µM) and the Activity (Bacillus subtilis [10]) was “Active”. The MIC (Enterococcus faecium [11]) was 80 µg/mL (≈ 220 µM), the MIC (Staphylococcus aureus [12]) was 0.078 µg/mL and the MIC (Streptococcus pneumoniae [13]) was 0.625 µg/mL (≈ 1.72 µM). For the same molecule, the MIC (Bacillus anthracis) was 0.039 µg/mL (≈ 0.107 µM), the MIC (Enterococcus faecium [14]) was 10 µg/mL (≈ 27.5 µM) and the MIC (Enterococcus faecalis [15]) was 0.313 µg/mL (≈ 0.861 µM). It also gave an MIC (Streptococcus pneumoniae [16]) of 0.313 µg/mL (≈ 0.861 µM), an MIC (Staphylococcus aureus [17]) of 0.078 µg/mL (≈ 0.215 µM) and an MIC (Bacillus cereus [18]) of 0.078 µg/mL (≈ 0.215 µM). For the same molecule, the IC50 [19] was 5.6 µM, the MIC (Staphylococcus aureus [20]) was 0.078 µg/mL (≈ 0.215 µM) and the MIC (Enterococcus faecalis [21]) was 0.313 µg/mL (≈ 0.861 µM). The MIC (Enterococcus faecium [22]) was 40 µg/mL (≈ 110 µM), the selectivity ratio [23] was > 1000 and the MIC (Staphylococcus aureus [24]) was 5 µg/mL (≈ 13.8 µM). The MIC (Staphylococcus aureus [25]) was 40 µg/mL (≈ 110 µM), the MIC (Streptococcus pneumoniae [26]) was 0.313 µg/mL (≈ 0.861 µM) and the MIC (Staphylococcus aureus [27]) was 20 µg/mL (≈ 55 µM). It also gave an MIC (Bacillus cereus [28]) of 0.078 µg/mL (≈ 0.215 µM), an MIC (Staphylococcus aureus [29]) of 0.156 µg/mL (≈ 0.429 µM) and an MIC (Escherichia coli [30]) of 0.01 µg/mL (≈ 0.0275 µM). For the same molecule, the MIC (Escherichia coli [31]) was 40 µg/mL (≈ 110 µM), the MIC (Bacillus subtilis [32]) was 0.039 µg/mL (≈ 0.107 µM) and the CC50 [33] was > 80 µg/mL. The MIC (Enterococcus faecalis [34]) was 0.313 µg/mL (≈ 0.861 µM), the MIC (Bacillus thuringiensis [35]) was 0.156 µg/mL (≈ 0.429 µM) and the MIC (Staphylococcus aureus [36]) was 10 µg/mL (≈ 27.5 µM). It also gave an MIC (Enterococcus faecalis [37]) of 0.313 µg/mL (≈ 0.861 µM), an MIC (Staphylococcus aureus [38]) of 80 µg/mL (≈ 220 µM) and an MIC (Bacillus thuringiensis [39]) of 0.078 µg/mL (≈ 0.215 µM). It also gave an IC50 [40] of 4.2 µM and an MIC (Klebsiella pneumoniae) of 0.156 µg/mL (≈ 0.429 µM).
